Experimental data: ChEMBL document CHEMBL1152657, “1-(2-((Z)-6-(2-(Trifluoromethyl)phenyl)hexa-3-en-1,5-diynyl)phenyl)piperidin-2-one as a new potent apoptosis agent” (2009)
Calls of active or inactive are those of the source. The calls are words filed in the database; no cut-off is given here.

What was measured:
[1] = test system: K562; experiment: Cell cycle arrest in human K562 cells assessed as accumulation at G0/G1 phase at 50 uM after 24 hrs by flow cytometry; format: functional
Outline: (§1)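 K-562 cells (RPMI 1640, 10% fetal calf serum, 37 °C, 5% CO2) were exposed for 24 h, then fixed in ice-cold 70% ethanol for 30 min. They were treated with RNase A (1 mg/ml, 37 °C, 30 min) and stained with propidium iodide and Triton X-100 solution for 30 min in the dark. DNA content was read on 10,000 events by flow cytometry, and the sub-G1 region was gated as apoptotic.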

[2] = test system: HCT-15; experiment: Growth inhibition of human HCT15 cells; format: functional
Outline: (§2)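 Tested in the NCI in vitro antitumor screening protocol on human tumor lines. The value is the concentration giving 50% reduction in cell growth.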

[3] = test system: K562; experiment: Growth inhibition of human K562 cells; format: functional; outline: as §2
[4] = test system: HeLa; experiment: Induction of microtubule depolymerization in human HeLa cells at 50 uM after 2 hrs by immunocytochemistry; format: functional, cell-based
Outline: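 HeLa cells were grown 24 h on coverslips, then treated at 37 °C. They were fixed in 4% paraformaldehyde for 5 min and permeabilized with 0.5% Triton X-100. After blocking with 5% goat serum/1% BSA, cells were stained with anti-ninein and anti-tubulin (45 min, 37 °C), then Alexa-conjugated secondaries and DAPI. Imaging was by confocal microscopy with a 100x objective.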

[5] = test system: K562; experiment: Induction of apoptosis in human K562 cells assessed as downregulation of XIAP protein level after 24 hrs by Western blot; format: functional, cell-based
Outline: (§3)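 Cells were dosed at several concentrations for 24 h and lysed in Tris-HCl pH 7.5 NP-40 buffer with phosphatase inhibitors. Equal protein was run on SDS-PAGE and transferred to PVDF. Membranes were blocked with 5% nonfat milk in TBST for 1 h, then immunoblotted.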

[6] = test system: K562; experiment: Cell cycle arrest in human K562 cells assessed as accumulation at S phase at 50 uM after 24 hrs by flow cytometry; format: functional; outline: as §1
[7] = test system: K562; experiment: Cell cycle arrest in human K562 cells assessed as accumulation at G2/M phase at 10 uM after 24 hrs by flow cytometry; format: functional; outline: as §1
[8] = test system: MDA-MB-435; experiment: Growth inhibition of human MDA-MB-435 cells; format: functional; outline: as §2
[9] = test system: K562; experiment: Induction of apoptosis in human K562 cells assessed as cytochrome-C release after 24 hrs by Western blot; format: functional, cell-based; outline: as §3
[10] = test system: K562; experiment: Cell cycle arrest in human K562 cells assessed as accumulation at G0/G1 phase at 10 uM after 24 hrs by flow cytometry; format: functional; outline: as §1
[11] = test system: ACHN; experiment: Growth inhibition of human ACHN cells; format: functional; outline: as §2
[12] = test system: K562; experiment: Induction of apoptosis in human K562 cells assessed as increase in caspase-9 activity at 50 uM by colorimetric assay; format: functional, cell-based
Outline: (§4)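 Treated K-562 cells (1×10^6 cells/ml) were PBS-washed and lysed on ice for 10 min, and the cytosolic supernatant was cleared at 18,000 g. Protein was measured by BCA. Lysate protein was incubated with caspase-specific colorigenic substrate in 2X reaction buffer with 10 mM DTT at 37 °C for 1 h, and absorbance was read at 405 nm.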

[13] = test system: OVCAR-3; experiment: Growth inhibition of human OVCAR-3 cells; format: functional; outline: as §2
[14] = test system: K562; experiment: Induction of apoptosis in human K562 cells assessed as increase in caspase-3 activity by colorimetric assay; format: functional, cell-based; outline: as §4
[15] = test system: K562; experiment: Induction of apoptosis in human K562 cells assessed as upregulation of Bax protein level after 24 hrs by Western blot; format: functional, cell-based; outline: as §3
[16] = test system: K562; experiment: Cell cycle arrest in human K562 cells assessed as accumulation at SubG1 phase at 50 uM after 24 hrs by flow cytometry; format: functional; outline: as §1
[17] = test system: K562; experiment: Induction of apoptosis in human K562 cells assessed as down-regulation of Bcl2 protein level after 24 hrs by Western blot; format: functional, cell-based; outline: as §3
[18] = test system: SNB-75; experiment: Growth inhibition of human SNB75 cells; format: functional; outline: as §2
[19] = test system: K562; experiment: Induction of apoptosis in human K562 cells assessed as increase in caspase-9 activity at 25 uM by colorimetric assay; format: functional, cell-based; outline: as §4
[20] = test system: UACC-62; experiment: Growth inhibition of human UACC62 cells; format: functional; outline: as §2
[21] = test system: K562; experiment: Cell cycle arrest in human K562 cells assessed as accumulation at G2/M phase at 50 uM after 24 hrs by flow cytometry; format: functional; outline: as §1
[22] = test system: K562; experiment: Cell cycle arrest in human K562 cells assessed as apoptotic cells at 50 uM after 24 hrs by flow cytometry; format: functional; outline: as §1
[23] = test system: K562; experiment: Cell cycle arrest in human K562 cells assessed as accumulation at G1 phase at 50 uM after 24 hrs by flow cytometry; format: functional; outline: as §1
[24] = test system: K562; experiment: Cell cycle arrest in human K562 cells assessed as accumulation at SubG1 phase at 10 uM after 24 hrs by flow cytometry; format: functional; outline: as §1
[25] = test system: M14; experiment: Growth inhibition of human M14 cells; format: functional; outline: as §2
[26] = test system: K562; experiment: Cell cycle arrest in human K562 cells assessed as accumulation at S phase at 10 uM after 24 hrs by flow cytometry; format: functional; outline: as §1
[27] = test system: CCRF-CEM; experiment: Growth inhibition of human CCRF-CEM cells; format: functional; outline: as §2
[28] = test system: HCC 2998; experiment: Growth inhibition of human HCC2998 cells; format: functional; outline: as §2
[29] = test system: DU-145; experiment: Growth inhibition of human DU145 cells; format: functional; outline: as §2
[30] = test system: MDA-MB-231; experiment: Growth inhibition of human MDA-MB-231 cells; format: functional; outline: as §2
[31] = test system: HOP-62; experiment: Growth inhibition of human HOP62 cells; format: functional; outline: as §2
[32] = test system: K562; experiment: Induction of apoptosis in human K562 cells assessed as PARP cleavage after 24 hrs by Western blot; format: functional, cell-based; outline: as §3

Row | GI50 [2] [nM] | GI50 [3] [nM] | GI50 [8] [nM] | GI50 [11] [nM] | GI50 [13] [nM] | GI50 [27] [nM] | GI50 [28] [nM] | GI50 [29] [nM] | GI50 [30] [nM] | SMILES | Activity [1] [%] | Activity [6] [%] | Activity [7] [%] | Activity [10] [%] | Activity [16] [%] | GI50 [18] [nM] | GI50 [20] [nM] | Activity [21] [%] | Activity [24] [%] | GI50 [25] [nM] | Activity [26] [%] | other results
1 | 1530 | 8560 | 600 | 2670 | 870 | 1560 | 950 | 1680 | 1160 | O=C1CCCCN1c1ccccc1C#C/C=C\C#Cc1ccccc1C(F)(F)F | 40.3 | 0 | 78.3 | 8.9 | 31.57 | 1610 | 1440 | 59.7 | 23.9 | 900 | 12.9 | Activity [4]: Active; Activity [5]: Dose-dependent effect; Activity [9]: Dose-dependent effect; Activity [12]: Active; Activity [14]: Dose-dependent effect; Activity [15]: Dose-dependent effect; Activity [17]: Dose-dependent effect; Activity [19]: Active; Activity [22]: 51%; Activity [23]: 27.7%; GI50 [31]: 890 nM; Activity [32]: Active
2 | 3350 | 2290 | 750 | 4080 | 1790 | 790 | 4190 | 1930 | 2170 | CCC(=O)Nc1ccccc1C#C/C=C\C#Cc1ccccc1SC | 18.7 | 12.7 | 35.2 | 22.7 | 16.2 | 630 | 1690 | 68.5 | 9.8 | 1790 | 42.1 | GI50 [31]: 2520 nM
3 | 4270 | 6360 | 1920 | 30100 | 8870 | 2750 | 5080 | 40500 | 7920 | CCC(=O)Nc1ccccc1C#C/C=C\C#Cc1ccccc1C(F)(F)F | 1.2 | 16.1 | 33.5 | 14.6 | 26.11 | 4760 | 4040 | 82.7 | 15.3 | 12000 | 51.9 | GI50 [31]: 10000 nM
4 |  |  |  |  |  |  |  |  |  | Nc1ccccc1C#C/C=C\C#Cc1ccccc1C(F)(F)F |  | 19.3 |  |  |  |  |  | 73.9 |  |  |  | Activity [4]: Active; Activity [12]: Active; Activity [14]: Dose-dependent effect; Activity [19]: Active; Activity [22]: 19.4%; Activity [23]: 6.7%
5 | 1530 | 440 | 900 | 10500 | 1030 | 210 | 1320 | 10100 | 1190 | CSc1ccccc1C#C/C=C\C#Cc1ccccc1N1CCCC1=O | 7.7 | 22.9 | 51.7 | 49.3 | 17.79 | 2340 | 1440 | 69.4 | 15.39 | 3000 | 0 | GI50 [31]: 5020 nM
